Measurements as given in publication PMC6543826 (Bioorganic chemistry, 2018).
Values joined by “and” are separate entries in the source; they are usually repeats but may differ in a detail not shown here. Equal values may be shown once.

Legend:
A498 = experiment: NCI-60 SRB screen, Renal cancer; assay type: cell-based, human; conditions: A498, 10^−5 M, 48 h
SK-MEL-2 = experiment: cells; assay type: cell-based; conditions: SK-MEL-2, 10^−5 M, 48 h
PC-3 = experiment: cells; assay type: cell-based; conditions: PC-3, 10^−5 M, 48 h
MDA-MB-435 = experiment: cells; assay type: cell-based; conditions: MDA-MB-435, 10^−5 M, 48 h
MCF7 = experiment: cells; assay type: cell-based; conditions: MCF7, 10^−5 M, 48 h
HOP-92 = experiment: cells; assay type: cell-based; conditions: HOP-92, 10^−5 M, 48 h
HCT-15 = experiment: cells; assay type: cell-based; conditions: HCT-15, 10^−5 M, 48 h
HT29 = experiment: cells; assay type: cell-based; conditions: HT29, 10^−5 M, 48 h
UO-31 = experiment: cells; assay type: cell-based; conditions: UO-31, 10^−5 M, 48 h
U251 = experiment: cells; assay type: cell-based; conditions: U251, 10^−5 M, 48 h
HCT-116 = experiment: cells; assay type: cell-based; conditions: HCT-116, 10^−5 M, 48 h
UACC-62 = experiment: cells; assay type: cell-based; conditions: UACC-62, 10^−5 M, 48 h
RXF 393 = experiment: cells; assay type: cell-based; conditions: RXF 393, 10^−5 M, 48 h
HOP-62 = experiment: cells; assay type: cell-based; conditions: HOP-62, 10^−5 M, 48 h
SF-268 = experiment: cells; assay type: cell-based; conditions: SF-268, 10^−5 M, 48 h
BT-549 = experiment: cells; assay type: cell-based; conditions: BT-549, 10^−5 M, 48 h
T-47D = experiment: cells; assay type: cell-based; conditions: T-47D, 10^−5 M, 48 h
SNB-75 = experiment: cells; assay type: cell-based; conditions: SNB-75, 10^−5 M, 48 h
M14 = experiment: cells; assay type: cell-based; conditions: M14, 10^−5 M, 48 h
DU-145 = experiment: cells; assay type: cell-based; conditions: DU-145, 10^−5 M, 48 h
KM 12 = experiment: cells; assay type: cell-based; conditions: KM 12, 10^−5 M, 48 h
NCI-H23 = experiment: cells; assay type: cell-based; conditions: NCI-H23, 10^−5 M, 48 h
NCI-H460 = experiment: cells; assay type: cell-based; conditions: NCI-H460, 10^−5 M, 48 h
NCI-H226 = experiment: cells; assay type: cell-based; conditions: NCI-H226, 10^−5 M, 48 h
LOX IMVI = experiment: cells; assay type: cell-based; conditions: 10^−5 M, 48 h
CCRF-CEM = experiment: cells; assay type: cell-based; conditions: 10^−5 M, 48 h
[1] = test system: NCI-60 panel of tumor cell lines
SK-MEL-5 = experiment: cells; assay type: cell-based; conditions: SK-MEL-5, 10^−5 M, 48 h
OVCAR-3 = experiment: cells; assay type: cell-based; conditions: OVCAR-3, 10^−5 M, 48 h
SK-MEL-28 = experiment: cells; assay type: cell-based; conditions: SK-MEL-28, 10^−5 M, 48 h
A549/ATCC = experiment: cells; assay type: cell-based; conditions: A549/ATCC, 10^−5 M, 48 h
RPMI-8226 = experiment: cells; assay type: cell-based; conditions: RPMI-8226, 10^−5 M, 48 h
SW-620 = experiment: cells; assay type: cell-based; conditions: SW-620, 10^−5 M, 48 h
EKVX = experiment: NCI-60 SRB screen, Non-small cell lung cancer; assay type: cell-based, human; conditions: 10^−5 M, 48 h
NCI-H322M = experiment: cells; assay type: cell-based; conditions: 10^−5 M, 48 h
OVCAR-8 = experiment: cells; assay type: cell-based; conditions: OVCAR-8, 10^−5 M, 48 h
SK-OV-3 = experiment: cells; assay type: cell-based; conditions: SK-OV-3, 10^−5 M, 48 h
ACHN = experiment: cells; assay type: cell-based; conditions: 10^−5 M, 48 h
SNB-19 = experiment: cells; assay type: cell-based; conditions: SNB-19, 10^−5 M, 48 h
MALME-3M = experiment: cells; assay type: cell-based; conditions: MALME-3M, 10^−5 M, 48 h
OVCAR-5 = experiment: cells; assay type: cell-based; conditions: OVCAR-5, 10^−5 M, 48 h
OVCAR-4 = experiment: cells; assay type: cell-based; conditions: OVCAR-4, 10^−5 M, 48 h
NCI-H522 = experiment: cells; assay type: cell-based; conditions: NCI-H522, 10^−5 M, 48 h
HCC-2998 = experiment: cells; assay type: cell-based; conditions: HCC-2998, 10^−5 M, 48 h
MOLT-4 = experiment: cells; assay type: cell-based; conditions: MOLT-4, 10^−5 M, 48 h
SN12C = experiment: cells; assay type: cell-based; conditions: 10^−5 M, 48 h
IGROV1 = experiment: cells; assay type: cell-based; conditions: IGROV1, 10^−5 M, 48 h
K-562 = experiment: cells; assay type: cell-based; conditions: K-562, 10^−5 M, 48 h
SF-539 = experiment: cells; assay type: cell-based; conditions: SF-539, 10^−5 M, 48 h
ERK2 = ERK2 (Rattus norvegicus, UniProt P63086); experiment: in vitro radioactive kinase assay, Ets-1 phosphorylation by ERK2; assay type: biochemical; conditions: ERK2 IC50 at 100 μM ATP /10mM Ets-1, Table 4; 100 μM ATP /10mM Ets-1
Method in brief: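 Activated rat ERK2 (2 nM) was tested with His-Ets-1 (1–138) at 28–30 °C in HEPES pH 7.5 buffer with 11 mM MgCl2, BSA and 5% DMSO. Reactions were started with [γ-32P]ATP (10 or 100 μM).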

MDA-MB-468 = experiment: cells; assay type: cell-based; conditions: MDA-MB-468, 10^−5 M, 48 h

Sequence of ERK2 (P63086 whole entry): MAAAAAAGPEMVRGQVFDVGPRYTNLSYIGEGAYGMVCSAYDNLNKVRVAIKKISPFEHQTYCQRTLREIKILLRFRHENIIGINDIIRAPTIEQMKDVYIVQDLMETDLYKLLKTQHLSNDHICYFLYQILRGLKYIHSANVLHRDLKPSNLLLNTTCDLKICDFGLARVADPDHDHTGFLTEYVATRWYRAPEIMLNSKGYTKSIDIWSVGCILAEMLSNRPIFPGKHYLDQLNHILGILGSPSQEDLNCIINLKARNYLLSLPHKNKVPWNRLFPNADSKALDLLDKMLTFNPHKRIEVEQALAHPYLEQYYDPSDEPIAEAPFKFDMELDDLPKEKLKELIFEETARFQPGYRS

Compound: Cn1c(=O)c2c3c(oc2c2ccccc21)C(=O)c1ccccc1C3=O [3e, 5-Methylnaphtho[2′,3′:4,5]furo[3,2-c]quinoline-6,7,12(5H)-trione]
- Growth percent (G%) (A498): 93.29%
- Growth percent (G%) (SK-MEL-2): 92.64%
- Growth percent (G%) (PC-3): 64.38%
- Growth percent (G%) (MDA-MB-435): 103.73%
- Growth percent (G%) (MCF7): 68.38%
- Growth percent (G%) (HOP-92): 100.92%
- Growth percent (G%) (HCT-15): 85.01%
- Growth percent (G%) (HT29): 73.69%
- Growth percent (G%) (UO-31): 54.76%
- Growth percent (G%) (U251): 90.22%
- Growth percent (G%) (HCT-116): 71.69%
- Growth percent (G%) (UACC-62): 77.03%
- Growth percent (G%) (RXF 393): 100.91%
- Growth percent (G%) (HOP-62): 81.77%
- Growth percent (G%) (SF-268): 95.35%
- Growth percent (G%) (BT-549): 77.38%
- Growth percent (G%) (T-47D): 9.70%
- Growth percent (G%) (SNB-75): 64.39%
- Growth percent (G%) (M14): 85.59%
- Growth percent (G%) (DU-145): 90.97%
- Growth percent (G%) (KM 12): 91.54%
- Growth percent (G%) (NCI-H23): 78.33%
- Growth percent (G%) (NCI-H460): 78.50%
- Growth percent (G%) (NCI-H226): 73.22%
- Growth percent (G%) (LOX IMVI): 76.59%
- Growth percent (G%) (CCRF-CEM): 19.07%
- NCI Cytotoxicity Screening Average G% ([1]; Table 4, 10 μM one-dose screen): 74%
- Average G% ([1]; average over tested NCI-60 cell lines, 10^−5 M (10 μM), 48 h): 74% and 74.32%
- Growth percent (G%) (SK-MEL-5): 76.95%
- Growth percent (G%) (OVCAR-3): 21.58%
- Growth percent (G%) (SK-MEL-28): 111.89%
- Growth percent (G%) (A549/ATCC): 81.67%
- Growth percent (G%) (RPMI-8226): 51.06%
- Growth percent (G%) (SW-620): 86.24%
- Growth percent (G%) (EKVX): 70.67%
- Growth percent (G%) (NCI-H322M): 96.16%
- Growth percent (G%) (OVCAR-8): 85.32%
- Growth percent (G%) (SK-OV-3): 93.55%
- Growth percent (G%) (ACHN): 75.49%
- Growth percent (G%) (SNB-19): 93.29%
- Growth percent (G%) (MALME-3M): 113.45%
- Growth percent (G%) (OVCAR-5): 119.92%
- Growth percent (G%) (OVCAR-4): 4.38%
- Growth percent (G%) (NCI-H522): 50.55%
- Growth percent (G%) (HCC-2998): 101.82%
- Growth percent (G%) (MOLT-4): 2.39%
- Growth percent (G%) (SN12C): 81.84%
- Growth percent (G%) (IGROV1): 68.65%
- Growth percent (G%) (K-562): 68.79%
- Growth percent (G%) (SF-539): 97.17%
- IC50 (ERK2): 21 ± 5.6 µM
- Growth percent (G%) (MDA-MB-468): −9.91%
